The species entered for test [1] is Cavia porcellus. As to the kind of experiment: Inverse agonist activity at alpha-1 receptor in guinea pig thoracic aorta assessed as inhibition of calcium-induced increase in resting tension at 10 nM relative to control. Type of test: tissue-based. In outline:
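Guinea pig thoracic aortic strips in Krebs at 37 °C, equilibrated 1 h at 1 g tension, then given (−)-noradrenaline 1 μM. Internal Ca²⁺ stores were depleted by repeated agonist in Ca²⁺-free Krebs with 0.1 mM EDTA. After 30 min with antagonist at 10 nM, 1.8 mM Ca²⁺ was added. Read-out: % decrease of Ca²⁺-induced increase in resting tension versus no-agent reference.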

Test [2] concerns the target T1, Alpha-1A adrenergic receptor (Rattus norvegicus, UniProt P43140).
T1 sequence (P43140 whole entry): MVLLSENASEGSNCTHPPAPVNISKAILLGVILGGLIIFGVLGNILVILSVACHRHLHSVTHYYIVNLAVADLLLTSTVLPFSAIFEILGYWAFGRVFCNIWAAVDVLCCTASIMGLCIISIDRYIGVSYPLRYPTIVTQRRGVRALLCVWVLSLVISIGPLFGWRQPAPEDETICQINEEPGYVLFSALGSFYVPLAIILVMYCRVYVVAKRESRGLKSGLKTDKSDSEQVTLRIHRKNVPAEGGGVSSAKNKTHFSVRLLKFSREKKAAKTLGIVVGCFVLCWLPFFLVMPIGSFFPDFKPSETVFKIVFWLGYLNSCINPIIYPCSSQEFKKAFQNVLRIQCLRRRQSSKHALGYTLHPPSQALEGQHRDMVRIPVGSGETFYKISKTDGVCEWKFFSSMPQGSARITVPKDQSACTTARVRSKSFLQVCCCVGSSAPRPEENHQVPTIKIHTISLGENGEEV
As to the kind of experiment: Antagonist activity at alpha-1A adrenoreceptor in Sprague-Dawley rat prostate assessed as inhibition of noradrenaline-induced tissue contraction after 30 mins by Schild plot analysis. Also on record: species or system Prostate gland. The conditions noted are these: read-out: pA2 (converted). An outline of the steps: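 Isolated prostatic portion of vas deferens from 200−250 g rats, in gassed (95% O₂/5% CO₂) physiological salt solution at pH 7.4 with desipramine 0.01 μM. Cumulative isotonic (−)-noradrenaline curves were run at 30 min intervals, the first discarded and the second taken as control, then a third after 30 min with antagonist. pA₂ from Schild plot, at least three antagonist concentrations, each tested 3−5 times.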

In test [3] the target is T2, Alpha-1B adrenergic receptor (Rattus norvegicus, UniProt P15823).
T2 sequence (P15823 whole entry): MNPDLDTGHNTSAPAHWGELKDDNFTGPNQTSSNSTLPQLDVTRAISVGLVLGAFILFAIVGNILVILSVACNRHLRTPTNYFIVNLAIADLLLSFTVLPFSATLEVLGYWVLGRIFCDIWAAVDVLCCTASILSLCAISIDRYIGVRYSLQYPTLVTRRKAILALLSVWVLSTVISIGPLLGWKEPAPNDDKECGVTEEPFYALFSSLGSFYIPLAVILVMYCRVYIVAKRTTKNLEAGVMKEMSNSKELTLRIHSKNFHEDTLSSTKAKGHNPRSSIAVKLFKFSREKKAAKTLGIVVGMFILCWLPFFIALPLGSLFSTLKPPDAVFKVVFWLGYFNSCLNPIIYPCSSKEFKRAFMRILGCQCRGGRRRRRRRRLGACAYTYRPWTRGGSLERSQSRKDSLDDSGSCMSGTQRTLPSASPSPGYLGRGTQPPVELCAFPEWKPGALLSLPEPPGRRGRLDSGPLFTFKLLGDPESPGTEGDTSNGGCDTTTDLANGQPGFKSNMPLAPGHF
As to the kind of experiment: Antagonist activity at alpha-1B adrenoreceptor in Sprague-Dawley rat spleen assessed as inhibition of phenylephrine-induced tissue contraction after 30 mins by Schild plot analysis. The conditions noted are these: read-out: pA2 (converted). In outline: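 Spleen from 250−300 g rats in gassed physiological salt solution with desipramine 0.01 μM and propranolol 1 μM. Isometric cumulative phenylephrine curves were run at 30 min intervals, the first discarded and the second taken as control, then a new curve after 30 min antagonist equilibration. pA₂ from Schild plot, at least three antagonist concentrations, each tested 3−5 times.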

In test [4] the target is T3, Alpha-1D adrenergic receptor (Homo sapiens, UniProt P25100).
T3 sequence (P25100 whole entry): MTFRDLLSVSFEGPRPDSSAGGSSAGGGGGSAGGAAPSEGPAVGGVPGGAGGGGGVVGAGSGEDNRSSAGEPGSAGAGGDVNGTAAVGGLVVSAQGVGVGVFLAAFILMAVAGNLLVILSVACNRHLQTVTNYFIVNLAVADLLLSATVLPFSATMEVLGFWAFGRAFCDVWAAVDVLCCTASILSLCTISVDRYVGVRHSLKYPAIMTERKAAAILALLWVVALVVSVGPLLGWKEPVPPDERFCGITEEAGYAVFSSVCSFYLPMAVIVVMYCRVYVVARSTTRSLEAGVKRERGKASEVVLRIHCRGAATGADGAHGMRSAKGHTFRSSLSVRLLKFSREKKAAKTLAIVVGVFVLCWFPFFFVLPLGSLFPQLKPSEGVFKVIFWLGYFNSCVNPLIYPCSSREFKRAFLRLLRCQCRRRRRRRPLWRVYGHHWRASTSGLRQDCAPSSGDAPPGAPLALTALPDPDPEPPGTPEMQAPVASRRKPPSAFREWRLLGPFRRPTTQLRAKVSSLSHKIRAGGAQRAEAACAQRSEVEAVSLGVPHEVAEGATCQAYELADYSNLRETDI
As to the kind of experiment: Displacement of [3H]prazosin from human alpha-1D adrenoreceptor expressed in CHO cells after 30 mins. The class given is cell-based. An outline of the steps:
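Membranes from CHO cells expressing each α₁-AR subtype, incubated 30 min at 25 °C in 50 mM Tris HCl pH 7.7 with 10 μM pargyline and 0.1% ascorbic acid, plus 0.5 nM [³H]prazosin and varying test compound concentrations. Nonspecific binding was defined with 1 μM prazosin.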
Background: Loss of bound radioactivity is the signal in a displacement assay; it reports binding, not function.

The text below walks through data of ChEMBL document CHEMBL2417545, “6-methoxy-7-benzofuranoxy and 6-methoxy-7-indolyloxy analogues of 2-[2-(2,6-Dimethoxyphenoxy)ethyl]aminomethyl-1,4-benzodioxane (WB4101):1 discovery of a potent and selective α1D-adrenoceptor antagonist” (J Med Chem, 2013).

The inhibition is the relative decrease from the control value, in per cent. As usually defined, the Ki is a measure of affinity in units of concentration, obtained from inhibition or displacement. Low readings indicate tighter binding, high ones weaker binding.

As to `COc1ccc2ccoc2c1OCCNC[C@H]1COc2ccccc2O1.Cl`, in test [1], the inhibition amounted to 0%. For the same molecule, the Kb in test [2] was 1.95 nM; in test [3], 2.09 nM. This molecule also gave a Ki in test [4] of 1.91 nM.

For `COc1ccc2cc[nH]c2c1OCCNC[C@H]1COc2ccccc2O1`, in test [1], the inhibition is 25%. Moreover, the results for the Kb in test [2] and in test [3] were 13.2 nM and 17 nM, respectively. For the same molecule, the Ki in test [4] is 631 nM.

In the case of `COc1ccc2c(c1OCCNC[C@H]1COc3ccccc3O1)NCC2.Cl.Cl`, the inhibition in test [1] was 100%. For the same molecule, the Kb in test [2] was 3.63 nM; in test [3] it was 0.832 nM. Also, in test [4], the Ki was 12.9 nM.

On to `COc1ccc2c(c1OCCNC[C@H]1COc3ccccc3O1)OCC2.Cl`, for which the inhibition in test [1] worked out at 0%. In addition, the Kb in test [2] was 13.2 nM; in test [3], 3.24 nM. The same molecule had a Ki in test [4] of 2.24 nM.
